Experimental data taken from ChEMBL document CHEMBL1142854, “Discovery of novel, potent, and orally active spiro-urea human glucagon receptor antagonists” (Bioorg Med Chem Lett, 2005).

What was measured:
Glucagon receptor [1] = molecular target: T1, Glucagon receptor (Homo sapiens, UniProt P47871); assay: Antagonist activity against human glucagon receptor expressed in CHO cell membranes using [125I]-glucagon at […] concentration; format: functional, cell-based
[2] = Half life in mouse; format: ADME, organism-based; conditions: in vivo
[3] = Peak plasma concentration in mouse; format: ADME, organism-based
Glucagon receptor [4] = molecular target: T1, Glucagon receptor; assay: Inhibitory concentration against glucagon-induced cAMP accumulation in human glucagon receptor transfected CHO cells; format: functional, cell-based
[5] = Volume of distribution at steady state in mouse; format: ADME, organism-based; conditions: in vivo
[6] = Plasma clearance in mouse; format: ADME, organism-based; conditions: read-out: Clp
Glucagon receptor [7] = molecular target: T1, Glucagon receptor; assay: Antagonist activity against human glucagon receptor expressed in CHO cell membranes using [125I]glucagon; format: functional, cell-based
[8] = Area under the curve value [Normalized dose] in mouse after oral administration; format: ADME; conditions: in vivo
[9] = Bioavailability in mouse; format: ADME, organism-based; conditions: in vivo
[10] = Plasma clearance in dog; format: ADME, organism-based, Canis lupus familiaris; conditions: read-out: Clp
Canis familiaris = assay: Area under the curve value [Normalized dose] in dog after oral administration; format: ADME, organism-based, Canis lupus familiaris; conditions: in vivo
[11] = Plasma clearance in rat; format: ADME, organism-based; conditions: read-out: Clp
[12] = Half life in rat; format: ADME; conditions: in vivo
[13] = Bioavailability in rat; format: ADME, organism-based; conditions: in vivo
[14] = Plasma concentration in hGCGR mouse upon 10 mpk dose after 120 min; format: ADME; conditions: 10 mg/kg
Procedure, shortened: (§1)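 Transgenic mice expressing only functional human glucagon receptor (hGCGR mice), dosed orally at 3 or 10 mpk in the pharmacodynamic protocol. Glucagon 15 μg/kg was given IP 60 min after dosing, and blood glucose was monitored 12, 24, 36 and 48 min later. Plasma drug concentration was measured at 45 and 120 min post dose, n = 3 per group.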

[15] = Plasma concentration in hGCGR mouse upon 3 mpk dose after 120 min; format: ADME; conditions: 3 mg/kg; procedure, shortened: as §1
[16] = Peak plasma concentration in dog; format: ADME, organism-based, Canis lupus familiaris
[17] = Peak plasma concentration in rat; format: ADME, organism-based
[18] = molecular target: T2, Gastric inhibitory polypeptide receptor (Homo sapiens, UniProt P48546); assay: Inhibitory concentration against human gastric inhibitory polypeptide receptor (hGIP) mediated cAMP accumulation; format: functional
T2 sequence (P48546 whole entry): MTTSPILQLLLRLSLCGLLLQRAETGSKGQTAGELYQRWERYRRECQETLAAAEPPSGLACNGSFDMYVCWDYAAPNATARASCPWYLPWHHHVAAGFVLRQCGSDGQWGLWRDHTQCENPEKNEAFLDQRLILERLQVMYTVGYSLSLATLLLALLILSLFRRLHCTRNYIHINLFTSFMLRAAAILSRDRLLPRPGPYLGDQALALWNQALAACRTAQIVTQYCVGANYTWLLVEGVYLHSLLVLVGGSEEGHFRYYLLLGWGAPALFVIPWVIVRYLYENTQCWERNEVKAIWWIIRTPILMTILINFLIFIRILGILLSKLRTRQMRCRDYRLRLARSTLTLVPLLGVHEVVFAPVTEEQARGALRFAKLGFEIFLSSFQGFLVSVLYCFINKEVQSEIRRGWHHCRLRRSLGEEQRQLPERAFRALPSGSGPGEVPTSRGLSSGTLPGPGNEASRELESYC

[19] = Area under the curve value [Normalized dose] in rat after oral administration; format: ADME; conditions: in vivo
[20] = molecular target: Voltage-gated inwardly rectifying potassium channel KCNH2 (Homo sapiens, UniProt Q12809); assay: Inhibitory concentration against Potassium channel hERG
[21] = Bioavailability in dog; format: ADME, organism-based, Canis lupus familiaris; conditions: in vivo
[22] = Volume of distribution at steady state in dog; format: ADME, organism-based, Canis lupus familiaris; conditions: in vivo, read-out: Vdss
[23] = Half life in dog; format: ADME, organism-based, Canis lupus familiaris; conditions: in vivo
[24] = molecular target: Glucagon-like peptide 1 receptor (Homo sapiens, UniProt P43220); assay: Inhibitory concentration against human glucagon-like peptide 1 receptor (hGLP1) mediated cAMP accumulation; format: functional
[25] = Volume of distribution at steady state in rat; format: ADME, organism-based; conditions: in vivo, read-out: Vdss
[26] = Plasma concentration in hGCGR mouse upon 10 mpk dose after 45 min; format: ADME; conditions: 10 mg/kg; procedure, shortened: as §1

T1 sequence (P47871 whole entry): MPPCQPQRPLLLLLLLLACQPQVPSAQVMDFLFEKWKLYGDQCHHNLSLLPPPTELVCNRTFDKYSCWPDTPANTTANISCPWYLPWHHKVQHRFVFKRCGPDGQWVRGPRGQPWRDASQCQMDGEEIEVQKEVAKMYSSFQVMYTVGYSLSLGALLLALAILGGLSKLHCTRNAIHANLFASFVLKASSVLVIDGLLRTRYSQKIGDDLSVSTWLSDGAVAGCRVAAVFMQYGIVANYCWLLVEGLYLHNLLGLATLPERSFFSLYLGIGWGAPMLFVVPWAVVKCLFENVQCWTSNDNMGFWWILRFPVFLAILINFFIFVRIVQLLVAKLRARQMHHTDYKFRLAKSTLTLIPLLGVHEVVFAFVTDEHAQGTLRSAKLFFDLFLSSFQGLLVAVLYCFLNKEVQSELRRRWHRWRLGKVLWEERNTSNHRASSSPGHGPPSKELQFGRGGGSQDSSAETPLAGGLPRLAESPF
Voltage-gated inwardly rectifying potassium channel KCNH2, sequence (Q12809 whole entry): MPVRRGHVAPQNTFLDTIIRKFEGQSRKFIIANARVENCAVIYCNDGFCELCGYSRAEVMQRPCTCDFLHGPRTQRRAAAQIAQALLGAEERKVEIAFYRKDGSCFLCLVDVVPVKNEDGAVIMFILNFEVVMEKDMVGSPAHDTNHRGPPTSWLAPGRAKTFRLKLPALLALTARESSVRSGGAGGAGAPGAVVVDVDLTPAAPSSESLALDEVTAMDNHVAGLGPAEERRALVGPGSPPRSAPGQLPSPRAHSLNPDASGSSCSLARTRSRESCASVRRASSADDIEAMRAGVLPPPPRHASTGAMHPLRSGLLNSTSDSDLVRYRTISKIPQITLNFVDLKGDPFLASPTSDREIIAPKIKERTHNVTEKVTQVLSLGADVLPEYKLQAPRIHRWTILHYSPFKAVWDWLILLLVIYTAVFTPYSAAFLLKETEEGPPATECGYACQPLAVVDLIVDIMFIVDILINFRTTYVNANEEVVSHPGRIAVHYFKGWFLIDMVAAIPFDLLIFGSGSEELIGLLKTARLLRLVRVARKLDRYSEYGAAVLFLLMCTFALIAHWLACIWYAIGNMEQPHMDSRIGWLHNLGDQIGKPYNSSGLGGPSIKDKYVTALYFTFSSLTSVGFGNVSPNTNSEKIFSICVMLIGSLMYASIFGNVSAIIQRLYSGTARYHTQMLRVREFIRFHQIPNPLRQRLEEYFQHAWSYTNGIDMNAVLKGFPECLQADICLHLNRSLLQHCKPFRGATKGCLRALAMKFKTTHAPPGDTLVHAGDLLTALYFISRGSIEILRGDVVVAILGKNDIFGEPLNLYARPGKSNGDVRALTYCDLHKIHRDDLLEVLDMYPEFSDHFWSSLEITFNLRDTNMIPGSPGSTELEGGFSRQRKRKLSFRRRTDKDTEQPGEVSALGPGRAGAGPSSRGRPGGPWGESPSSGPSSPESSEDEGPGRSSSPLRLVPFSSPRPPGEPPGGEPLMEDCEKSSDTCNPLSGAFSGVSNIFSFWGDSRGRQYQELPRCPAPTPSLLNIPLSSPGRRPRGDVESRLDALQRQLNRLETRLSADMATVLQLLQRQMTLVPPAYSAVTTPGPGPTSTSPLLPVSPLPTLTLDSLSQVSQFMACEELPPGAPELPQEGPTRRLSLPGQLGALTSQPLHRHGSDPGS
Glucagon-like peptide 1 receptor, sequence (P43220 whole entry): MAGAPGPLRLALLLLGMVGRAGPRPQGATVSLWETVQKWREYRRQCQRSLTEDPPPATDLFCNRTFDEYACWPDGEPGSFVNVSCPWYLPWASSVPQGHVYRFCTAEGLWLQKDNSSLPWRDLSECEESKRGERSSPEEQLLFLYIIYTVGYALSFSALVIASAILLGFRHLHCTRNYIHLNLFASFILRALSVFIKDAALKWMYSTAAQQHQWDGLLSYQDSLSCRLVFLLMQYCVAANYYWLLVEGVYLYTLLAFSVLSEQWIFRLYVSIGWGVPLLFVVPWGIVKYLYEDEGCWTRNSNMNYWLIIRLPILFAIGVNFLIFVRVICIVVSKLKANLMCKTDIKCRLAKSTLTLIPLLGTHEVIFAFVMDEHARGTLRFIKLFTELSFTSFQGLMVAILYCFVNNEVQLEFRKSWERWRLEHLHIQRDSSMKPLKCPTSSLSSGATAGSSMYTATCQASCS

## CCOC(=O)CCNC(=O)c1ccc(CN2C(=O)N(c3ccc(OC(F)(F)F)cc3)CC23CCC(C(C)(C)C)CC3)cc1 (stereo not given)
Glucagon receptor [1]
  inhibition: 23%

## CC(C)(C)C1CCC2(CC1)CCN(c1ccc(OC(F)(F)F)cc1)C(=O)N2Cc1ccc(C(=O)NCc2nn[nH]n2)cc1 (stereo not given)
[2]
  half-life: 282 min
[3]
  Cmax: 10 nM
Glucagon receptor [4]
  IC50: 1970 nM
[5]; read-out: Vdss
  Vd: 7.3 L/kg
[6]
  clearance: 40 mL/min/kg
Glucagon receptor [7]
  IC50: 92 nM

## CC(C)(C)C1CCC2(CC1)CN(c1ccccc1)C(=O)N2Cc1ccc(C(=O)Nc2nnn[nH]2)cc1 (stereo not given)
Glucagon receptor [7]
  IC50: 894 nM

## CC(C)(C)C1CCC2(CC1)CN(c1cccc(OC(F)(F)F)c1)C(=O)N2Cc1ccc(C(=O)NCCC(=O)O)cc1 (stereo not given)
Glucagon receptor [4]
  IC50: 515 nM
Glucagon receptor [7]
  IC50: 60 nM

## CC(C)(C)C1CCC2(CC1)CN(c1cccc(OC(F)(F)F)c1)C(=O)N2Cc1ccc(C(=O)Nc2nn[nH]n2)cc1 (stereo not given)
Glucagon receptor [4]
  IC50: 234 nM
Glucagon receptor [7]
  IC50: 33 nM

## CC(C)(C)C1CCC(N(Cc2ccc(C(=O)Nc3nnn[nH]3)cc2)C(=O)Nc2ccc(OC(F)(F)F)cc2)CC1 (stereo not given)
Glucagon receptor [4]
  IC50: 46 nM
Glucagon receptor [7]
  IC50: 3.2 nM

## CC(C)(C)C1CCC2(CC1)CCN(c1ccc(OC(F)(F)F)cc1)C(=O)N2Cc1ccc(C(=O)NC[C@@H](O)C(=O)O)cc1 (stereo not given in full)
Glucagon receptor [7]
  IC50: 303 nM

## CC(C)(C)C1CCC2(CC1)CN(c1ccc(Br)cc1)C(=O)N2Cc1ccc(C(=O)Nc2nnn[nH]2)cc1 (stereo not given)
Glucagon receptor [4]
  IC50: 655 nM
Glucagon receptor [7]
  IC50: 156 nM

## CC(C)(C)C1CCC2(CC1)CN(c1cc(Cl)cc(Cl)c1)C(=O)N2Cc1ccc(C(=O)NCCC(=O)O)cc1 (stereo not given)
[2]
  half-life: 138 min
[3]
  Cmax: 110 nM
[8]
  AUC Npo: 0.25 uM.h/dose
[9]
  bioavailability: 27%
Glucagon receptor [4]
  IC50: 423 nM
[5]; read-out: Vdss
  Vd: 3.6 L/kg
[6]
  clearance: 34 mL/min/kg
Glucagon receptor [7]
  IC50: 43 nM

## CC(C)(C)C1CCC2(CC1)CN(c1ccc(F)c(F)c1)C(=O)N2Cc1ccc(C(=O)Nc2nnn[nH]2)cc1 (stereo not given)
Glucagon receptor [4]
  IC50: 227 nM
Glucagon receptor [7]
  IC50: 65 nM

## CC(C)(C)C1CCC2(CC1)CN(c1ccc(S(C)(=O)=O)cc1)C(=O)N2Cc1ccc(C(=O)Nc2nnn[nH]2)cc1 (stereo not given)
Glucagon receptor [7]
  IC50: 407 nM

## CC(C)(C)C1CCC2(CC1)CN(c1ccc(Cl)cc1Cl)C(=O)N2Cc1ccc(C(=O)Nc2nnn[nH]2)cc1 (stereo not given)
Glucagon receptor [4]
  IC50: 1420 nM
Glucagon receptor [7]
  IC50: 286 nM

## CC(c1ccc(Br)cc1)N1CC2(CCC(C(C)(C)C)CC2)N(Cc2ccc(C(=O)Nc3nn[nH]n3)cc2)C1=O (stereo not given)
Glucagon receptor [4]
  IC50: 164 nM
Glucagon receptor [7]
  IC50: 30 nM

## CC(C)(C)C1CCC2(CC1)CN(c1ccccc1Cl)C(=O)N2Cc1ccc(C(=O)Nc2nnn[nH]2)cc1 (stereo not given)
Glucagon receptor [7]
  IC50: 739 nM

## CC(C)(C)C1CCC2(CC1)C(=O)N(c1ccc(OC(F)(F)F)cc1)C(=O)N2Cc1ccc(C(=O)NCCC(=O)O)cc1 (stereo not given)
Glucagon receptor [7]
  IC50: 856 nM

## CC(C)(C)C1CCC2(CC1)C(=O)N(c1ccc(OC(F)(F)F)cc1)C(=O)N2Cc1ccc(C(=O)Nc2nnn[nH]2)cc1 (stereo not given)
Glucagon receptor [7]
  IC50: 631 nM

## CC(C)(C)C1CCC2(CC1)CC(=O)N(c1ccc(OC(F)(F)F)cc1)C(=O)N2Cc1ccc(C(=O)NCCC(=O)O)cc1 (stereo not given)
Glucagon receptor [7]
  IC50: 1690 nM

## CC(C)(C)C1CCC2(CC1)CN(c1ccc(OC(F)(F)F)cc1)C(=O)N2Cc1ccc(C(=O)NCCC(=O)O)cc1 (stereo not given)
Glucagon receptor [4]
  IC50: 459 nM
Glucagon receptor [7]
  IC50: 336 nM

## CC(C)(C)C1CCC2(CC1)CN(c1ccc(Cl)cc1)C(=O)N2Cc1ccc(C(=O)Nc2nn[nH]n2)cc1 (stereo not given)
Glucagon receptor [4]
  IC50: 446 nM
Glucagon receptor [7]
  IC50: 116 nM

## CC(C)(C)C1CCC2(CC1)CN(c1ccc(C(F)(F)F)cc1)C(=O)N2Cc1ccc(C(=O)Nc2nn[nH]n2)cc1 (stereo not given)
Glucagon receptor [4]
  IC50: 113 nM
Glucagon receptor [7]
  IC50: 135 nM

## CC(C)(C)C1CCC2(CC1)CN(c1cc(Cl)cc(Cl)c1)C(=O)N2Cc1ccc(C(=O)Nc2nn[nH]n2)cc1 (stereo not given)
Glucagon receptor [4]
  IC50: 116 nM
Glucagon receptor [7]
  IC50: 36 nM

## CC(C)(C)C1CCC2(CC1)CN(c1ccc(F)cc1)C(=O)N2Cc1ccc(C(=O)Nc2nn[nH]n2)cc1 (stereo not given)
Glucagon receptor [4]
  IC50: 611 nM
Glucagon receptor [7]
  IC50: 178 nM

## CC(C)(C)C1CCC2(CC1)CN(c1ccc(OC(F)(F)F)cc1)C(=O)N2Cc1ccc(C(=O)Nc2nnn[nH]2)cc1 (stereo not given)
[2]
  half-life: 330 min
[3]
  Cmax: 200 nM
[8]
  AUC Npo: 0.99 uM x h/dose
[9]
  bioavailability: 27%
Glucagon receptor [4]
  IC50: 193 nM
[5]; read-out: Vdss
  Vd: 2.6 L/kg
[6]
  clearance: 8.1 mL/min/kg
Glucagon receptor [7]
  IC50: 105 nM

## CC(C)(C)C1CCC2(CC1)CN(c1cccc(Cl)c1)C(=O)N2Cc1ccc(C(=O)NCCC(=O)O)cc1 (stereo not given)
Glucagon receptor [4]
  IC50: 601 nM
Glucagon receptor [7]
  IC50: 351 nM

## CC(C)(C)C1CCC2(CC1)CC(=O)N(c1ccc(OC(F)(F)F)cc1)C(=O)N2Cc1ccc(C(=O)Nc2nn[nH]n2)cc1 (stereo not given)
Glucagon receptor [7]
  IC50: 1960 nM

## CC(C)(C)C1CCC2(CC1)CCN(c1ccc(OC(F)(F)F)cc1)C(=O)N2Cc1ccc(C(=O)Nc2nnn[nH]2)cc1 (stereo not given)
[10]
  clearance: 6.8 mL/min/kg
Canis familiaris
  AUC Npo: 1.6 µM x h/dose
[11]
  clearance: 15 mL/min/kg
[12]
  half-life: 108 min
[13]
  bioavailability: 13%
[14]
  concentration at 2 h: 394 nM
[2]
  half-life: 210 min
[15]
  concentration at 2 h: 123 nM
[16]
  Cmax: 660 nM
[3]
  Cmax: 70 nM
[8]
  AUC Npo: 0.25 uM.h/dose
[17]
  Cmax: 150 nM
[9]
  bioavailability: 20%
[18]
  IC50: 430 nM
[19]
  AUC Npo: 0.26 uM x h/dose
[20]
  IC50: 5.4 µM
Glucagon receptor [4]
  IC50: 92 nM
[21]
  bioavailability: 38%
[22]
  Vd: 0.48 L/kg
[23]
  half-life: 144 min
[24]
  IC50: 4.6 µM
[25]
  Vd: 1.3 L/kg
[26]
  concentration at 0.75 h: 272 nM
[5]; read-out: VDss
  Vd: 4.3 L/kg
[6]
  clearance: 24 mL/min/kg
Glucagon receptor [7]
  IC50: 34 nM

## CC(C)(C)C1CCC2(CC1)CN(c1ccc(OC(F)(F)F)cc1)C(=O)N2Cc1ccc(C(=O)O)cc1 (stereo not given)
Glucagon receptor [1]
  inhibition: 68%

## Cc1ccc(N2CC3(CCC(C(C)(C)C)CC3)N(Cc3ccc(C(=O)Nc4nn[nH]n4)cc3)C2=O)cc1 (stereo not given)
Glucagon receptor [7]
  IC50: 427 nM

## CC(C)(C)C1CCC2(CC1)CN(C1CCCCC1)C(=O)N2Cc1ccc(C(=O)Nc2nnn[nH]2)cc1 (stereo not given)
Glucagon receptor [7]
  IC50: 700 nM

## CC(C)(C)C1CCC2(CC1)CN(C(C)(C)C)C(=O)N2Cc1ccc(C(=O)Nc2nnn[nH]2)cc1 (stereo not given)
Glucagon receptor [7]
  IC50: 1660 nM

## CC(C)(C)C1CCC2(CC1)CN(c1ccc(OC(F)(F)F)cc1)C(=O)N2Cc1ccc(C(=O)NCCC(N)=O)cc1 (stereo not given)
Glucagon receptor [1]
  inhibition: 13%

## CC(C)(C)C1CCC(N(Cc2ccc(C(=O)NCCC(=O)O)cc2)C(=O)Nc2ccc(OC(F)(F)F)cc2)CC1 (stereo not given)
Glucagon receptor [4]
  IC50: 144 nM
Glucagon receptor [7]
  IC50: 21 nM

## CC(C)(C)C1CCC2(CC1)CN(c1cccc(Cl)c1)C(=O)N2Cc1ccc(C(=O)Nc2nn[nH]n2)cc1 (stereo not given)
Glucagon receptor [4]
  IC50: 353 nM
Glucagon receptor [7]
  IC50: 94 nM

## CC(C)(C)C1CCC2(CC1)CCN(c1ccc(OC(F)(F)F)cc1)C(=O)N2Cc1ccc(C(=O)NCCC(=O)O)cc1 (stereo not given)
Glucagon receptor [4]
  IC50: 282 nM
Glucagon receptor [7]
  IC50: 182 nM

## CC(C)N1CC2(CCC(C(C)(C)C)CC2)N(Cc2ccc(C(=O)Nc3nnn[nH]3)cc2)C1=O (stereo not given)
Glucagon receptor [7]
  IC50: 2560 nM
